Laboratory results as given in ChEMBL document CHEMBL4118269 (J Med Chem, 2018).
Converted amounts (≈) assume the structure as drawn.

Tests used:
[1] = molecular target: T1, Lanosterol 14-alpha demethylase (Aspergillus, UniProt B8NUK6+G4WW85+Q9P8R0); experiment: Binding affinity to Aspergillus fumigatus CYP51 by spectral titration method; details: read-out: Kd(app)
T1 sequence (B8NUK6 whole entry): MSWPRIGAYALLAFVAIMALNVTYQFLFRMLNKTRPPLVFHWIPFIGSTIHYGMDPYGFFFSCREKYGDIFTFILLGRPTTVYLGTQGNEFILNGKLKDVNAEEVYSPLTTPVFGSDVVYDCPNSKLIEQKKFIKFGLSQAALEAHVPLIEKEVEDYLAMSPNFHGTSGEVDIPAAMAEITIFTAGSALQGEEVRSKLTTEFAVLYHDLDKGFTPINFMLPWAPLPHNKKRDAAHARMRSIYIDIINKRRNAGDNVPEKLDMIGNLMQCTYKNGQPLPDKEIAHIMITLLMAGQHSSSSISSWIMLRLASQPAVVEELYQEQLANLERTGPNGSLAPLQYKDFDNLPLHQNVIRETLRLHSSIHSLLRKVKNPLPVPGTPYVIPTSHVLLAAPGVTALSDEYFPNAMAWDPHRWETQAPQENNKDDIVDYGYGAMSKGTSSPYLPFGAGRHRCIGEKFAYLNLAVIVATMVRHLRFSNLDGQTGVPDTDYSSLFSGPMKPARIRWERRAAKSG
T1 sequence (Q9P8R0 whole entry): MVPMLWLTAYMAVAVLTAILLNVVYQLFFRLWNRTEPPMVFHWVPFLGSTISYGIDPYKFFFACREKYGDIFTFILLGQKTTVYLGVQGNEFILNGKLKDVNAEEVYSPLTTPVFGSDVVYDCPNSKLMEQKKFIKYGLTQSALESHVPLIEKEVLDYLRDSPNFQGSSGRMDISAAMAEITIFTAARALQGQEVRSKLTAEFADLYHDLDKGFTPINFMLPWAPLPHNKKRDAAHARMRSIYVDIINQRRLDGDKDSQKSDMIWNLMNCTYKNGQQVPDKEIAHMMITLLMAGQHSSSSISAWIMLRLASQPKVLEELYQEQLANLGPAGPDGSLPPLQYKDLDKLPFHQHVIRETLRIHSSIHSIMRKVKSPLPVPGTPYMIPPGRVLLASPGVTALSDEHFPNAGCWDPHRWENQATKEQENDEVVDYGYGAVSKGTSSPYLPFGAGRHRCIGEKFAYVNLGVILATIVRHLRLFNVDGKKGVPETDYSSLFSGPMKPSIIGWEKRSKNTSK
T1 sequence (G4WW85 whole entry): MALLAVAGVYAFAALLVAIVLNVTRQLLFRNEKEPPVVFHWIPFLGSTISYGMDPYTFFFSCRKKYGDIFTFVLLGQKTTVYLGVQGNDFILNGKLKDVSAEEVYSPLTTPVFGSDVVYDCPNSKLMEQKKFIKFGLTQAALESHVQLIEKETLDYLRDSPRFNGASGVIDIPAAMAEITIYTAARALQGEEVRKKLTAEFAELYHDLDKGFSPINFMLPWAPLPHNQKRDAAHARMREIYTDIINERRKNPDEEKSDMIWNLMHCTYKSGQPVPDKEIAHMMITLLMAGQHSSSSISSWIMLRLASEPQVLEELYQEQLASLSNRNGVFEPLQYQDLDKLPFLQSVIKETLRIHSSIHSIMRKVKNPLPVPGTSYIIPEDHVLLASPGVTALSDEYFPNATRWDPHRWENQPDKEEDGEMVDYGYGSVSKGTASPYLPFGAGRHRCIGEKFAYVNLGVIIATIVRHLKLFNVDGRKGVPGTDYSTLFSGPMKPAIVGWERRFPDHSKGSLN
How it was run: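 Purified CYP51 at 0.5 μM in 5 cm path cuvettes, titrated from 0.2 mM DMSO stocks over 0.1–0.8 μM ligand. Type II red shift of the Soret band (417 to 424 nm) followed as ΔA (Amax−Amin) in difference spectra. Kd obtained by fitting to the quadratic tight-binding equation using total ligand and enzyme concentrations.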

Aspergillus fumigatus [2] = experiment: Antifungal activity against Aspergillus fumigatus after 48 hrs
in vitro [3] = details: CD-1, mouse, liver microsomes
in vitro [4] = details: Sprague-Dawley, rat, liver microsomes
in vitro [5] = details: CD-1, mouse, liver microsomes; remark: listed apart in the source
[6] = Lipophilicity, log P of the compound; type: physicochemical; details: octanol/water
[7] = molecular target: Lanosterol 14-alpha demethylase (Aspergillus) (UniProt B8NUK6+Q9P8R0+G4WW85); experiment: Inhibition of Aspergillus fumigatus CYP51 assessed as reduction in [3-3H]eburicol 14alpha-demethylation at 0.75 uM preincubated for 60 secs followed by NADPH addition measured after 60 mins by RP-HPLC analysis relative to control
How it was run: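 E. coli-expressed, purified CYP51 (0.5 μM) with rat NADPH-P450 reductase (1.0 μM), 100 μM dilauroylphosphatidylcholine, isocitrate dehydrogenase/isocitrate NADPH regeneration, in 50 mM K phosphate pH 7.2 with 10% glycerol and 0.1% Triton X-100. [3-3H]eburicol 25 μM final, inhibitor 0.75 μM final (1.5:1:50 inhibitor:enzyme:substrate), 37 °C. Started with 100 μM NADPH, 60 min, EtOAc extraction, radio-HPLC. Percent inhibition, triplicate, mean ± SD.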

[8] = Half life in human liver microsomes at 1 uM preincubated for 5 mins followed by NADPH addition measured up to 45 mins by LC-MS/MS analysis; type: ADME, microsome; details: 0.75 h
How it was run: (§1)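 Pooled liver microsomes (0.5 mg/mL; male CD-1 mouse, male Sprague Dawley rat, or mixed-gender human) with 1 μM compound in 100 mM potassium phosphate pH 7.4, 3 mM MgCl2, 37 °C with shaking. 5 min preincubation, then 1 mM NADPH. Aliquots at 0, 3, 7, 15, 25, 45 min quenched in cold CH3CN with carbamazepine internal standard, then LC/MS/MS. Triplicate; T1/2 = ln2/k from the slope of ln % remaining versus time.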

[9] = Half life in CD-1 mouse liver microsomes at 1 uM preincubated for 5 mins followed by NADPH addition measured up to 45 mins by LC-MS/MS analysis; type: ADME, microsome; details: 0.75 h; how it was run: as §1
Aspergillus fumigatus [10] = experiment: Antifungal activity against Aspergillus fumigatus 32820 after 48 hrs by CLSI M38-A2 protocol based assay; type: functional; details: Aspergillus fumigatus, 32820, 48 h; read-out: MIC100
in vitro [11] = details: human, liver microsomes
in vitro [12] = details: human, liver microsomes; remark: listed apart in the source
in vitro [13] = details: Sprague-Dawley, rat, liver microsomes; remark: listed apart in the source
Aspergillus fumigatus [14] = experiment: Antifungal activity against Aspergillus fumigatus 1022 after 48 hrs by CLSI M38-A2 protocol based assay; type: functional; details: Aspergillus fumigatus, 1022, 48 h; read-out: MIC100
[15] = molecular target: T2, Lanosterol 14-alpha demethylase (Candida albicans (strain SC5314 / ATCC MYA-2876) (Yeast), UniProt P10613); experiment: Inhibition of Candida albicans CYP51 assessed as reduction in [3-3H]lanosterol 14alpha-demethylation at 0.75 uM preincubated for 60 secs followed by NADPH addition measured after 60 mins by RP-HPLC analysis relative to control; details: 1 h
T2 sequence (P10613 whole entry): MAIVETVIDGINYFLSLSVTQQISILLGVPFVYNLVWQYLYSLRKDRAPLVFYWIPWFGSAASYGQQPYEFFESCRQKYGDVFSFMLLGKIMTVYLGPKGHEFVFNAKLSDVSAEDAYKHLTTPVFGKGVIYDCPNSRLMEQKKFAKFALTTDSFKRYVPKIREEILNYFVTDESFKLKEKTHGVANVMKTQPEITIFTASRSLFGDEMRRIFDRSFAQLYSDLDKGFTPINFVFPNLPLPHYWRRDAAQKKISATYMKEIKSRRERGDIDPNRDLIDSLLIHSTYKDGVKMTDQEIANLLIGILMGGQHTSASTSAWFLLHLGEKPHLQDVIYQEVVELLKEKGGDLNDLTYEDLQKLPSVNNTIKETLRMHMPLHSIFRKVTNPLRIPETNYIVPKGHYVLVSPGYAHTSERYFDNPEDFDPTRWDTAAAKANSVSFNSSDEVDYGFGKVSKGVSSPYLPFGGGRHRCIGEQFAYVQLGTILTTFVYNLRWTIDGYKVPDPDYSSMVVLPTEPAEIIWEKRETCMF
How it was run: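 C. albicans CYP51 expressed in E. coli and purified, 0.5 μM, with 1.0 μM rat NADPH-P450 reductase, dilauroylphosphatidylcholine and isocitrate dehydrogenase/isocitrate regeneration in 50 mM potassium phosphate pH 7.2, 10% glycerol, 0.1% Triton X-100. Substrate 25 μM final; inhibitor:enzyme:substrate 1.5:1:50. 37 °C, started with 100 μM NADPH. Sterols extracted with EtOAc, radio-HPLC. Triplicate, mean ± SD.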

Aspergillus fumigatus [16] = experiment: Antifungal activity against Aspergillus fumigatus MYA626 after 48 hrs by CLSI M38-A2 protocol based assay; type: functional; details: MYA626, 48 h, read-out: MIC100
[17] = Half life in Sprague-Dawley rat liver microsomes at 1 uM preincubated for 5 mins followed by NADPH addition measured up to 45 mins by LC-MS/MS analysis; type: ADME, microsome; details: 0.75 h; how it was run: as §1
[18] = molecular target: T2, Lanosterol 14-alpha demethylase; experiment: Potency index, ratio of VNI Kd(app) to compound Kd(app) for Candida albicans CYP51
[19] = molecular target: T2, Lanosterol 14-alpha demethylase; experiment: Binding affinity to Candida albicans CYP51 by spectral titration method; details: read-out: Kd(app)
How it was run: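 Purified CYP51 at 0.5 μM in 5 cm path cuvettes, titrated from 0.2 mM DMSO stocks over 0.1–0.8 μM ligand. Kd obtained by fitting to the quadratic tight-binding equation using total ligand and enzyme concentrations.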

Structure (SMILES) | Kd [1] | MIC (Aspergillus fumigatus [2]) | CLint scaled at 0.75 h, 1 µM (in vitro [3]) | CLhep predicted at 0.75 h, 1 µM (in vitro [4]) | CLhep predicted at 0.75 h, 1 µM (in vitro [5]) | logP [6] | inhibition [7] | t1/2 [8] | t1/2 [9] | MIC (Aspergillus fumigatus [10]) | CLhep predicted at 0.75 h, 1 µM (in vitro [11]) | CLint scaled at 0.75 h, 1 µM (in vitro [12]) | CLint scaled at 0.75 h, 1 µM (in vitro [13]) | MIC (Aspergillus fumigatus [14]) | inhibition at 0.75 µM [15] | MIC (Aspergillus fumigatus [16]) | t1/2 [17] | Ratio [18] | Kd [19]
C[C@@H](c1ncncc1F)[C@](O)(Cn1cncn1)c1ccc(F)cc1F [VORICONAZOLE] | 56 nM | 0.7 µg/mL (≈ 2 µM) | – | – | – | – | – | – | – | – | – | – | – | – | – | – | – | – | –
O=C(N[C@@H](Cn1ccnc1)c1ccc(Cl)cc1Cl)c1ccc(-c2nnc(-c3cc(F)cc(-c4ncncc4F)c3)o2)cc1 | 132 nM | – | 104 mL/min/kg | 19.5 mL/min/kg | 48.3 mL/min/kg | 5.05 | 57% | 1.4 h | 0.867 h | 0.19 µg/mL (≈ 0.307 µM) | 8.37 mL/min/kg | 14.9 mL/min/kg | 27 mL/min/kg | 0.48 µg/mL (≈ 0.776 µM) | 92% | 0.78 µg/mL (≈ 1.26 µM) | – | – | –
O=C(N[C@@H](Cn1ccnc1)c1ccc(Cl)cc1Cl)c1ccc(-c2nnc(-c3ccc(C(F)(F)F)c(F)c3)o2)cc1 | 55 nM | – | 60 mL/min/kg | 24 mL/min/kg | 36 mL/min/kg | 5.65 | 65% | 3.43 h | 1.53 h | 0.09 µg/mL (≈ 0.152 µM) | 4.07 mL/min/kg | 6.06 mL/min/kg | 36 mL/min/kg | 0.19 µg/mL (≈ 0.322 µM) | 89% | 0.39 µg/mL (≈ 0.661 µM) | 1.28 h | – | –
O=C(N[C@@H](Cn1ccnc1)c1ccc(Cl)cc1Cl)c1ccc(-c2nnc(-c3ccc(OCC(F)(F)F)cc3F)o2)cc1 | 20 nM | – | 88 mL/min/kg | 34 mL/min/kg | 44 mL/min/kg | 5.58 | 82% | 1.27 h | 1.03 h | 0.06 µg/mL (≈ 0.0967 µM) | 9.24 mL/min/kg | 16.5 mL/min/kg | 64 mL/min/kg | 0.19 µg/mL (≈ 0.306 µM) | 94% | 0.39 µg/mL (≈ 0.629 µM) | – | – | –
CC[C@@H]([C@H](C)O)n1ncn(-c2ccc(N3CCN(c4ccc(OC[C@@H]5CO[C@@](Cn6cncn6)(c6ccc(F)cc6F)C5)cc4)CC3)cc2)c1=O [POSACONAZOLE] | 131 nM | – | – | – | – | – | 93% | – | – | – | – | – | – | – | 98% | – | – | 3.5 | 81 nM
O=C(N[C@@H](Cn1ccnc1)c1ccc(Cl)cc1Cl)c1ccc(-c2nnc(-c3ccccc3)o2)cc1 | 203 nM | 0.5 µg/mL (≈ 0.991 µM) | 87 mL/min/kg | 19.2 mL/min/kg | 44 mL/min/kg | 4.57 | 24% | 2.5 h | 1.03 h | 0.08 µg/mL (≈ 0.159 µM) | 5.95 mL/min/kg | 8.31 mL/min/kg | 26.4 mL/min/kg | 0.48 µg/mL (≈ 0.952 µM) | 20% | – | 1.77 h | – | –
O=C(N[C@@H](Cn1ccnc1)c1ccc(Cl)cc1Cl)c1ccc(-c2nnc(-c3ccc(F)c(F)c3)o2)cc1 | 57 nM | – | 55 mL/min/kg | 21 mL/min/kg | 34 mL/min/kg | 4.88 | 58% | 2.77 h | 1.63 h | 0.08 µg/mL (≈ 0.148 µM) | 5.54 mL/min/kg | 7.53 mL/min/kg | 31 mL/min/kg | 0.29 µg/mL (≈ 0.537 µM) | – | 0.78 µg/mL (≈ 1.44 µM) | 1.52 h | – | –
